{"source": "paper PMC8428381", "about": "(Journal of Virology, 2021)", "key": {"SARS-CoV-2": {"tested_on": "SARS-CoV-2", "conditions": "by acting against TMPRSS2; cited from earlier work"}, "factor XIa (FXIa)": {"target": "factor XIa (FXIa) (Homo sapiens, UniProt P03951)", "sequence (P03951 388-623 limits assumed)": "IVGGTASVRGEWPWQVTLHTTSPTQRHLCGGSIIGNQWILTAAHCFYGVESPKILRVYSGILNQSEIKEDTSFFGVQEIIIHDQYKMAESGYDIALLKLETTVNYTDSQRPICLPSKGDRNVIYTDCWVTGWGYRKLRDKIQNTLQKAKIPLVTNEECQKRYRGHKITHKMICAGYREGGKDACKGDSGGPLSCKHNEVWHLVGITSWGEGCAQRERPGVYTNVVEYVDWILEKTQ", "assay": "Chromogenic enzyme inhibition assay, factor XIa", "type": "biochemical", "how_it_was_run": "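Recombinant FXIa serine protease domain expressed in Pichia pastoris X-33. 2 nM enzyme preincubated 15 min at 37°C with a range of test compound concentrations in 0.01 M HEPES, 0.15 M NaCl, pH 7.4, 0.1% BSA. Chromogenic substrate was then added at about its Km. Initial velocities were read at 405 nm, and IC50 came from a sigmoidal nonlinear fit.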"}, "plasma kallikrein (PK)": {"target": "plasma kallikrein (PK) (Homo sapiens, UniProt P03952)", "sequence (P03952 391-626 limits assumed)": "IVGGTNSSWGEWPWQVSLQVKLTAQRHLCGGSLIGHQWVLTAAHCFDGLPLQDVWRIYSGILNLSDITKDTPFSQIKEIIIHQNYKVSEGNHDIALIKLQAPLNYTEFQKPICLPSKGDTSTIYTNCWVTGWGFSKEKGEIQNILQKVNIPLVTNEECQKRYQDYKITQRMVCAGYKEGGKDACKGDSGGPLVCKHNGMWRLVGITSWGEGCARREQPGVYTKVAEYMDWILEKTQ", "assay": "Chromogenic enzyme inhibition assay, plasma kallikrein", "type": "biochemical"}, "murine uPA (muPA)": {"target": "murine uPA (muPA) (Mus musculus, UniProt P06869)", "sequence (P06869 180-426 limits assumed)": "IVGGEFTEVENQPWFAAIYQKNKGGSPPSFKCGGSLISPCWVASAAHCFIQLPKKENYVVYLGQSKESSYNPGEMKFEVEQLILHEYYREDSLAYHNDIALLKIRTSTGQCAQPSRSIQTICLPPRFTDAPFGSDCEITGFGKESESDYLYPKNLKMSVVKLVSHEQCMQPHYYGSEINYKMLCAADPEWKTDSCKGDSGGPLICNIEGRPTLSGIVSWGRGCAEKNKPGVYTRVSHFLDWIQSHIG", "assay": "Chromogenic enzyme inhibition assay, murine uPA serine protease domain", "type": "biochemical", "how_it_was_run": "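Mouse uPA serine protease domain, expressed as E. coli BL21(DE3) inclusion bodies, then refolded and purified. 2 nM enzyme preincubated 15 min at 37°C with varied test compound in 0.01 M HEPES, 0.15 M NaCl, pH 7.4, 0.1% BSA. S-2444 then added at about Km. Initial velocities read at 405 nm; IC50 from a sigmoidal nonlinear regression.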"}, "matriptase": {"target": "T1, matriptase (Homo sapiens, UniProt Q9Y5Y6)", "T1 sequence (Q9Y5Y6 615-854 limits assumed)": "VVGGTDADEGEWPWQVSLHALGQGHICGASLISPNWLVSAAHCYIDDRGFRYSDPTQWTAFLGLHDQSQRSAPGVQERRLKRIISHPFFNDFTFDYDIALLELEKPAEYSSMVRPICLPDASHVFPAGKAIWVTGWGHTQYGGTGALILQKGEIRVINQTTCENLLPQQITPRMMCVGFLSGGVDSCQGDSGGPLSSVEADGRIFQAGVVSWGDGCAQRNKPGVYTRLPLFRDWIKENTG", "assay": "Chromogenic enzyme inhibition assay, matriptase", "type": "biochemical", "how_it_was_run": "(§1)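 Serine protease domains (uPA, matriptase) expressed in Pichia pastoris X-33. 2 nM enzyme preincubated 15 min at 37°C with varied test compound in 0.01 M HEPES, 0.15 M NaCl, pH 7.4, 0.1% BSA. Substrate at about Km: S-2444 for uPA, S-2288 for matriptase. Initial rates read at 405 nm; IC50 from a sigmoidal nonlinear fit.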"}, "uPA": {"target": "uPA (Homo sapiens, UniProt P00749, C299A/N322Q)", "assay": "Chromogenic enzyme inhibition assay, uPA serine protease domain", "type": "biochemical", "how_it_was_run": "as §1"}}, "note": "Where a name gives a salt, the structure may show the parent alone."}
{"compound": "CN(C)C(=O)COC(=O)Cc1ccc(OC(=O)c2ccc(NC(=N)N)cc2)cc1", "note": "[camostat, camostat mesylate]", "values": [{"measurement": "SARS-CoV-2 infection of human lung cells", "setting": "SARS-CoV-2", "result": "inhibits SARS-CoV-2 infection of human lung cells"}, {"measurement": "IC50", "setting": "factor XIa (FXIa)", "result": "44.1 ± 1.1", "unit": "nM"}, {"measurement": "IC50", "setting": "plasma kallikrein (PK)", "result": "10.4 ± 2.7", "unit": "nM"}, {"measurement": "IC50", "setting": "murine uPA (muPA)", "result": "100 ± 41.9", "unit": "nM"}, {"measurement": "IC50", "setting": "matriptase", "result": "21.1 ± 3.5", "unit": "nM"}, {"measurement": "IC50", "setting": "uPA", "result": "86.4 ± 9.4", "unit": "nM"}]}
